This data set relates to MS2 coat protein. Kind of data set: apparent Kd, MS2 coat protein; higher = weaker binding; RNA-MaP array; FMN 200 µM where present. The method, boiled down:
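Apparent Kd: the median of filtered binding-curve fits from single clusters. Designs were transcribed on Illumina sequencing-chip clusters by stalled E. coli RNA polymerase and titrated with SNAP-549-labelled MS2 coat protein from 0.7 or 1.5 nM, doubling to 3 µM, in 100 mM Tris-HCl pH 7.5, 80 mM KCl, 4 mM MgCl2, BSA, DTT, yeast tRNA and Tween-20. Each series ran without and then with constant ligand, and green signal was normalised to red-channel RNA signal and control-cluster median Fmax.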

[1] abbreviates: designed as: OFF switch for flavin mononucleotide, no ligand.
The mark [2] stands for this setting: ligand present: flavin mononucleotide, designed as: OFF switch for flavin mononucleotide.
Setting [3] is: designed as: ON switch for flavin mononucleotide, no ligand.
Setting [4] is: ligand present: flavin mononucleotide, designed as: ON switch for flavin mononucleotide.

As for “GUUGGGUGUCAUGUCGCACAUGAGGAUCACCCAUGUAGGAGGUAGGAUAUCCACGAGAAACGAGAGGAGAAGGGCCAUUAGCGU”, the apparent Kd (usually a dissociation constant that holds for the conditions of the assay) worked out at 19.2 nM under setting [1] and 23 nM under setting [2].
As for “AGUAAAGGCCUGAGGUGUCCGAACAUGAGGAUCACCCAUGUAGAGGAUAUAGGUGGAAGUGACUCCUAGAAGGCUACGUGUCAU”, the “apparent Kd” value is, setting by setting: under setting [1], 6.18 nM; under setting [2], 8.18 nM.
As to “CUUUUGUGAGGAUAUCAGUAGUAAAAAAAUAAAUUUACUACUGAGAAGGCACAUGAGGAUCACCCAUGUUCCUC”, the “apparent Kd” value runs as follows: under setting [1], 42.2 nM; under setting [2], 296 nM.
With “GUGUGCUGAGGAUAUACAGAGGAAGAUAAGAUAAGAUAAUCACAUGAGGAUCACCCAUGUAGAAGGCAGAGUGU”, the “apparent Kd” value is 23.7 nM under setting [1] and 35.5 nM under setting [2].
“AGUUAAUAUCGAGGAUAUAAGUCUAAGACAUGAGGAUCACCCAUGUAUGUCUUAGAAGGCGAUAUUAACAGCAUGUUACAUGCA”: the “apparent Kd” value runs as follows: under setting [3], 53.2 nM; under setting [4], 9.67 nM.
On the same counts, the results for “GGUGUCGCAUGAGGAUAUGGUCAGCUUUGCUGACCAGAAGGCAUGUCGAUAGACAUGAGGAUCACCCAUGUAGUAAAGACACCA” are 990 nM and 72.7 nM.
Consider “GCCAUGUUAGGAUAUGCCAUUAUACUGCUGGGUAUAGAUUGGUAGAAGGAACAUGAGGAUCACCCAUGUUCGGG”, for which the “apparent Kd” value is, setting by setting: under setting [1], 83.9 nM; under setting [2], 178 nM.
For the sequence “UUUUAACAUGAGGAUCACCCAUGUGAGGAUAUCGAAAUUUAUAUUAAUAUUUAUUAAACGAGAAGGCACAUUUU”, the “apparent Kd” value under setting [1] was found to be 82.2 nM and the “apparent Kd” value under setting [2] is 80.7 nM.
Turning to “CGUAGGAUCCAGAAGGCAUGAAACAUGAGGAUCACCCAUGUCAAAGACAUGAGGAUAUGGAUCCUACGAAAAGUGCGAAAGCAC”, the “apparent Kd” value came out at 4.1 nM under setting [3] and 3.15 nM under setting [4].
Consider “UUUAUGUCAGGAUAUGAGUAGUAGAACAAUAGUACUACUACUCAGAAGGGACAUGAGGAUCACCCAUGUGCCUC”, for which the “apparent Kd” value by setting is: under setting [1], 35.2 nM; under setting [2], 291 nM.
With “GACAAUCUAUCUGAGGAUAUCAUGAAAAAAACAUGAGGAUCACCCAUGUGCAGGAAAACUGCAUAUGAGAAGGCAGAUAGAUUGC”, the “apparent Kd” value is 678 nM under setting [3] and 27.4 nM under setting [4].
Regarding “AGAGCCUCGUGAGGAUAUACAUGAGGAUCACCCAUGUAAAUGAAUGAACGGUGGAAACACCGAAUGUAGAAGGCACGAGGCUCA”, the “apparent Kd” value came to 37.9 nM under setting [1] and 223 nM under setting [2].
Turning to “CUCUUGUGAGGAUAUCAGUAGUAAAAAAAUAAAAUUACUACUGAGAAGGCACAUGAGGAUCACCCAUGUGUCUU”, the “apparent Kd” value is, setting by setting: under setting [1], 14 nM; under setting [2], 13.1 nM.
In the case of “GCGGUACAUGAGGAUCACCCAUGUCAGGAUAUCCGCUGUUUGUUAAUAAGCAGGCGGUGGAGAAGGGACUUCGC”, the “apparent Kd” value was found to be 32 nM under setting [1] and 33.1 nM under setting [2].
Take “AGUCGGAGCAGAGGAUAUACAUGAGGAUCACCCAUGUAAAUGAAUGAAGCCUGGAAACAGGCAAUGUAGAAGGCUGCUCCGACA”: the “apparent Kd” value is, setting by setting: under setting [1], 17.6 nM; under setting [2], 54.2 nM.
Regarding “UUAAAUCAUGUAGGAUAUGCAUGGCGAAGCUACGCAGAAGGACAUGAGGAUCACCCAUGUGCUAGCGUCUGAGAACAGAUGCAA”, the “apparent Kd” value runs as follows: under setting [1], 42 nM; under setting [2], 235 nM.
For the sequence “AAAUCAGUAGGAUAUACGAUUUUAUGCUAGAUAGAGGGACCACAUGAGGAUCACCCAUGUAGAAGGACUAGAUA”, the “apparent Kd” value came out at 20.2 nM under setting [1] and 21.4 nM under setting [2].
As to “CCGUAAAAUGGAGGAUAUGGAGCCUUAUUGGCUCCAGAAGGUCAUAAAACAUGAGGAUCACCCAUGUCGGCGGUCAAUAGACCG”, the “apparent Kd” value under setting [3] turned out to be 47.9 nM and the “apparent Kd” value under setting [4] was found to be 20.2 nM.
In the case of “CGGGAGUCAGGAUAUACGAACAUGUCGCCAGAUGUCAAGGUACAUGAGGAUCACCCAUGUAGAAGGGAGGAGUU”, the “apparent Kd” value is 91.9 nM under setting [1] and 56.6 nM under setting [2].
On to “GUAGGCGACCAGAAGGGUGACAUGAGGAUCACCCAUGUAGAUGUGUUCCCGCUUGGGAGCCGUCCACAGGAUAUGGUUGCUUAG”, for which the “apparent Kd” value reads like this: under setting [3], 66.5 nM; under setting [4], 42.5 nM.
As to “CUAUUUUUACAGAAGGUUUAAUACUAUGUAUGAGAAGGAUAUGUAACAUGAGGAUCACCCAUGUUUUAUUUAUAUGAGGUUCGU”, the “apparent Kd” value by setting is: under setting [1], 13.4 nM; under setting [2], 11.4 nM.
Turning to “UUUACAUGAGGAUCACCCAUGUUUAGAAAGAUUGGUUUAGGUGAGGAUAUACAUGAUAAUGAAUUGUAGAAGGCACUGGGUACA”, the “apparent Kd” value under setting [3] stood at 30.1 nM and the “apparent Kd” value under setting [4] turned out to be 24 nM.
As for “AAAGCAACAUGAGGAUCACCCAUGUAGGAUAUCGCUAUUGUAAUCAUGAAACAUGAUUACAAUAGCGAGAAGGACAUAUGCAAA”, the “apparent Kd” value by setting is: under setting [1], 11.3 nM; under setting [2], 12.9 nM.
For “AUAAAACAUGAGGAUCACCCAUGUCAGGAUAUACGAUAUUAAAUUUAAUAUAUUUAUAGUAGAAGGGACAAAUA”, the “apparent Kd” value under setting [1] is 50.4 nM and the “apparent Kd” value under setting [2] was found to be 55 nM.
With “AUUAUUAUAUUAUACAUGAGGAUCACCCAUGUUAUAAGUCAUGAGGAUAUGGUAUUGUAGUUAUUCCAGAAGGCAUUUAACUUA”, the “apparent Kd” value reads like this: under setting [3], 11.4 nM; under setting [4], 7.05 nM.
On to “AAAAAACAUGAGGAUCACCCAUGUUAGGAUAUCCUGCAGAAAAAAAAAAAAAACUGCAGGAGAAGGAGCAAGGA”, for which the “apparent Kd” value was 90 nM under setting [1] and 104 nM under setting [2].
“ACAUCGUGAGACAUGAGGAUCACCCAUGUGUGAUAGUGGGCACAGGAUAUCCAAAUUUGGAAUUUGGAGAAGGGUGAUCGUUAA”: the “apparent Kd” value reads like this: under setting [3], 72.1 nM; under setting [4], 68.6 nM.
“UCGUACUAGGGAGGAUAUGGGAAGAUACAUGAGGAUCACCCAUGUUUAAGAAUGCCGAGAGGCAACUAGAAGGCCCUAGUACCU”: the “apparent Kd” value worked out at 391 nM under setting [3] and 19.1 nM under setting [4].
Consider “UUUUAGUGAGGAUAUGUGGCUUCGAUCGUGAGAUCGAGGCUACAGAAGGCACAUGAGGAUCACCCAUGUUCCUA”, for which the “apparent Kd” value worked out at 16.6 nM under setting [1] and 81.7 nM under setting [2].
As to “CGCAACAUACAGAAGGAGUUAUUGAGAGGUUUACUAGGAUAUGUUCACAUGAGGAUCACCCAUGUCGUUUGGGAUUUUGUUGCG”, the “apparent Kd” value by setting is: under setting [1], 125 nM; under setting [2], 51.3 nM.
For the sequence “UUGAGGUGCAAGAAGGAUCACAUGAGGAUCACCCAUGUAAUAUAAAGUCUCGAGAUUUUAUAUUGAUAGGAUAUUGCACCGAAC”, the “apparent Kd” value reads like this: under setting [3], 42.2 nM; under setting [4], 6.26 nM.
Regarding “UACCACGUUUGAUUAGGCGUGACAUGAGGAUCACCCAUGUGUCAGGAUAUACAUGGGCGGGCCCAGUAGAAGGGACUUAAUAGC”, the “apparent Kd” value worked out at 327 nM under setting [3] and 65.1 nM under setting [4].
As for “UCACUUCGUGAGGAUAUGCAAGGACUAUGACUGGUAGAAGGCACGACAUGAGGAUCACCCAUGUCUGUGGGUCC”, the “apparent Kd” value was determined as 17 nM under setting [1] and 18.3 nM under setting [2].
For “UUUUAGUCAGGAUAUACAUGAGGAUCACCCAUGUAAAAUUUUAGUUUAAUUUGAAUGUGUAGAAGGGACAUUUU”, the “apparent Kd” value under setting [1] amounted to 24.7 nM and the “apparent Kd” value under setting [2] is 22.9 nM.
For the sequence “ACAUUUUAUGCAGGAUAUUGACUUUGGAUUAAACAAGAAGGGCAUUACAUGAGGAUCACCCAUGUUUUAUUGGUAUAUAAGUUC”, the “apparent Kd” value runs as follows: under setting [1], 13.9 nM; under setting [2], 17.1 nM.
As for “GGAGCCGGCACUGAGGAUAUUCAUAUUAAAACAUGAGGAUCACCCAUGUAGGCCAGAAGGCCUUGGGAGAAGGCAGGUCGGCUCG”, the “apparent Kd” value is, setting by setting: under setting [3], 423 nM; under setting [4], 27.9 nM.
Turning to “GGAUGAGCGAUAGGAUAUGCUGGGAUUGAAUGGGUAGAAGGAUUUCUAGUGGGAAAGACAUGAGGAUCACCCAUGUCGCGGACC”, the “apparent Kd” value under setting [3] stood at 30.3 nM and the “apparent Kd” value under setting [4] came to 29.4 nM.
In the case of “GUGUAGUGAGGAUAUACAUGAGGAUCACCCAUGUGAAUAAGAUAGAAUAAGAUAAAGUGUAGAAGGUAUAGUGU”, the “apparent Kd” value is, setting by setting: under setting [1], 53.2 nM; under setting [2], 35.3 nM.
Take “CACCCUGAUGUCAGGAUAUGCGCGUCGCGCCUCGAGCAGAAGGGACAUGAGGAUCACCCAUGUUGUCUCUUGGG”: the “apparent Kd” value is, setting by setting: under setting [1], 48.9 nM; under setting [2], 98.7 nM.
Take “UUGUUAUAUGUAGGAUAUGCGUAUUAUUAUUAUGCAGAAGGACAUGAGGAUCACCCAUGUAUAUUAUUAUUAUAUAUUAUAUAU”: the “apparent Kd” value by setting is: under setting [1], 27.9 nM; under setting [2], 43.7 nM.
As for “GUCAGCUCGUGAGGAUAUACAUGUGCUGGAUACAGCAUUAUAUUUUUCACAUGAGGAUCACCCAUGUAGAAGGCACGAGCUGAU”, the “apparent Kd” value under setting [1] came out at 16.6 nM and the “apparent Kd” value under setting [2] was determined as 29.9 nM.
For “GGGCCACAUGAGGAUCACCCAUGUAAACCCGUGCUCAGGGCACAGGAUAUGGGUCGGGAUGAGACCCAGAAGGGUGGUCUGGCC”, the “apparent Kd” value was found to be 33.4 nM under setting [3] and 18.2 nM under setting [4].
Consider “AAUUCACAUGAGGAUCACCCAUGUCAGGAUAUGGUUUCACUUUUUUCUUUUCUUGAUUCCAGAAGGGACAGCUA”, for which the “apparent Kd” value worked out at 77.3 nM under setting [1] and 68.5 nM under setting [2].
In the same order, the values of “GUCGUGUGAGGAUAUGCACGAGUGACAGGGAGGCUGUCACAGCAGAAGGUACAUGAGGAUCACCCAUGUGAAAU” are 29.1 nM and 24.2 nM.
On the same counts, the results for “CCAAACUGAGGAUAUACAUGAGGAUCACCCAUGUGCCCGCGGUCAUAUGUAGCCUAGUGUAGAAGGCAGAAAAC” are 75.5 nM and 25 nM.
Turning to “AUCAAUCACAUAGGAUAUAGAAUAUUAUAUUUUUACAUGAGGAUCACCCAUGUUUUAUUGGGAUUCUAGAAGGAUGAGUUAUUA”, the “apparent Kd” value is, setting by setting: under setting [3], 130 nM; under setting [4], 118 nM.
“UUUUAACAUGAGGAUCACCCAUGUGAGGAUAUCGAAAUUUAUAUUAAUAUUAUUAUAACGAGAAGGCACAUUUU”: the “apparent Kd” value under setting [1] is 66.5 nM and the “apparent Kd” value under setting [2] was 82.9 nM.
“ACUAGAAGCGUGAGAUAUCACAUGAGGAUCACCCAUGUGACGCAGGAUAUAACAAUAUCAGAAGGUUAGAAGGGUGAGCACGCC”: the “apparent Kd” value was 101 nM under setting [3] and 52.9 nM under setting [4].

(Values after the EternaBench riboswitch data.)
